# Assay results taken from ChEMBL document CHEMBL1208662, “Antimicrobial activity and a SAR study of some novel benzimidazole derivatives bearing hydrazone moiety” (Eur J Med Chem, 2010).
# System: Nakaseomyces glabratus
# Assay: Antimicrobial activity against Candida glabrata by broth microdilution method
# Type: functional
# Settings: not given
# Summary of the method: (§1)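 Yeasts grown overnight at 35 ± 1 °C in Sabouraud dextrose broth. Tested by CLSI M7-A7 broth microdilution in Sabouraud dextrose broth, pH 7, two-fold serial dilutions 800 down to 1.5625 μg/mL of DMSO-dissolved compound. DMSO-only control. Inoculum matched to McFarland 0.5, final 0.5-2.5 × 10^5 cfu/mL. MIC is last well without growth, µg/mL. Duplicate readings. Ketoconazole reference.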
row,Structure (SMILES),MIC
1,O=C(N/N=C/c1ccccc1)c1ccc(-c2nc3ccccc3[nH]2)cc1,100 µg/mL
2,O=C(N/N=C/c1ccc(O)cc1)c1ccc(-c2nc3ccccc3[nH]2)cc1,100 µg/mL
3,CN(C)c1ccc(/C=N/NC(=O)c2ccc(-c3nc4ccccc4[nH]3)cc2)cc1,50 µg/mL

# System: Pseudomonas aeruginosa
# Assay: Antimicrobial activity against Pseudomonas aeruginosa by broth microdilution method
# Type: functional
# Settings: not given
# Summary of the method: (§2)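 CLSI M7-A7 broth microdilution, two-fold serial dilutions 800 down to 1.5625 μg/mL in Mueller–Hinton broth, pH 7. Compounds dissolved in DMSO; DMSO-only solvent control. Overnight cultures at 35 ± 1 °C, inoculum matched to McFarland 0.5, final 0.5-2.5 × 10^5 cfu/mL. MIC taken as last well without growth, µg/mL. Run twice. Chloramphenicol reference.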
row,Structure (SMILES),MIC
1,O=C(N/N=C/c1ccccc1)c1ccc(-c2nc3ccccc3[nH]2)cc1,25 µg/mL
2,O=C(N/N=C/c1ccc(O)cc1)c1ccc(-c2nc3ccccc3[nH]2)cc1,25 µg/mL
3,CN(C)c1ccc(/C=N/NC(=O)c2ccc(-c3nc4ccccc4[nH]3)cc2)cc1,25 µg/mL

# System: Escherichia coli
# Assay: Antimicrobial activity against Escherichia coli 25922 by broth microdilution method
# Type: functional
# Settings: not given
# Summary of the method: as §2
row,Structure (SMILES),MIC
1,O=C(N/N=C/c1ccccc1)c1ccc(-c2nc3ccccc3[nH]2)cc1,100 µg/mL
2,O=C(N/N=C/c1ccc(O)cc1)c1ccc(-c2nc3ccccc3[nH]2)cc1,100 µg/mL
3,CN(C)c1ccc(/C=N/NC(=O)c2ccc(-c3nc4ccccc4[nH]3)cc2)cc1,100 µg/mL

# System: Candida tropicalis
# Assay: Antimicrobial activity against Candida tropicalis by broth microdilution method
# Type: functional
# Settings: not given
# Summary of the method: as §1
row,Structure (SMILES),MIC
1,O=C(N/N=C/c1ccccc1)c1ccc(-c2nc3ccccc3[nH]2)cc1,100 µg/mL
2,O=C(N/N=C/c1ccc(O)cc1)c1ccc(-c2nc3ccccc3[nH]2)cc1,100 µg/mL
3,CN(C)c1ccc(/C=N/NC(=O)c2ccc(-c3nc4ccccc4[nH]3)cc2)cc1,100 µg/mL

# System: Listeria monocytogenes
# Assay: Antimicrobial activity against Listeria monocytogenes by broth microdilution method
# Type: functional
# Settings: not given
# Summary of the method: as §2
row,Structure (SMILES),MIC
1,O=C(N/N=C/c1ccccc1)c1ccc(-c2nc3ccccc3[nH]2)cc1,400 µg/mL
2,O=C(N/N=C/c1ccc(O)cc1)c1ccc(-c2nc3ccccc3[nH]2)cc1,400 µg/mL
3,CN(C)c1ccc(/C=N/NC(=O)c2ccc(-c3nc4ccccc4[nH]3)cc2)cc1,200 µg/mL

# System: Staphylococcus aureus
# Assay: Antimicrobial activity against Staphylococcus aureus by broth microdilution method
# Type: functional
# Settings: not given
# Summary of the method: as §2
row,Structure (SMILES),MIC
1,O=C(N/N=C/c1ccccc1)c1ccc(-c2nc3ccccc3[nH]2)cc1,25 µg/mL
2,O=C(N/N=C/c1ccc(O)cc1)c1ccc(-c2nc3ccccc3[nH]2)cc1,50 µg/mL
3,CN(C)c1ccc(/C=N/NC(=O)c2ccc(-c3nc4ccccc4[nH]3)cc2)cc1,50 µg/mL

# System: Candida albicans
# Assay: Antimicrobial activity against Candida albicans by broth microdilution method
# Type: functional
# Settings: not given
# Summary of the method: as §1
row,Structure (SMILES),MIC
1,O=C(N/N=C/c1ccccc1)c1ccc(-c2nc3ccccc3[nH]2)cc1,50 µg/mL
2,O=C(N/N=C/c1ccc(O)cc1)c1ccc(-c2nc3ccccc3[nH]2)cc1,100 µg/mL
3,CN(C)c1ccc(/C=N/NC(=O)c2ccc(-c3nc4ccccc4[nH]3)cc2)cc1,100 µg/mL

# System: Klebsiella pneumoniae
# Assay: Antimicrobial activity against Klebsiella pneumoniae by broth microdilution method
# Type: functional
# Settings: not given
# Summary of the method: as §2
row,Structure (SMILES),MIC
1,O=C(N/N=C/c1ccccc1)c1ccc(-c2nc3ccccc3[nH]2)cc1,25 µg/mL
2,O=C(N/N=C/c1ccc(O)cc1)c1ccc(-c2nc3ccccc3[nH]2)cc1,25 µg/mL
3,CN(C)c1ccc(/C=N/NC(=O)c2ccc(-c3nc4ccccc4[nH]3)cc2)cc1,50 µg/mL

# System: Salmonella typhimurium
# Assay: Antimicrobial activity against Salmonella Typhimurium by broth microdilution method
# Type: functional, Salmonella enterica subsp. enterica serovar Typhimurium
# Settings: Salmonella enterica
# Summary of the method: as §2
row,Structure (SMILES),MIC
1,O=C(N/N=C/c1ccccc1)c1ccc(-c2nc3ccccc3[nH]2)cc1,12.5 µg/mL
2,O=C(N/N=C/c1ccc(O)cc1)c1ccc(-c2nc3ccccc3[nH]2)cc1,25 µg/mL
3,CN(C)c1ccc(/C=N/NC(=O)c2ccc(-c3nc4ccccc4[nH]3)cc2)cc1,25 µg/mL

# System: Bacillus subtilis
# Assay: Antimicrobial activity against Bacillus subtilis by broth microdilution method
# Type: functional
# Settings: not given
# Summary of the method: as §2
row,Structure (SMILES),MIC
1,O=C(N/N=C/c1ccccc1)c1ccc(-c2nc3ccccc3[nH]2)cc1,25 µg/mL
2,O=C(N/N=C/c1ccc(O)cc1)c1ccc(-c2nc3ccccc3[nH]2)cc1,25 µg/mL
3,CN(C)c1ccc(/C=N/NC(=O)c2ccc(-c3nc4ccccc4[nH]3)cc2)cc1,25 µg/mL

# System: Proteus vulgaris
# Assay: Antimicrobial activity against Proteus vulgaris by broth microdilution method
# Type: functional
# Settings: not given
# Summary of the method: as §2
row,Structure (SMILES),MIC
1,O=C(N/N=C/c1ccccc1)c1ccc(-c2nc3ccccc3[nH]2)cc1,50 µg/mL
2,O=C(N/N=C/c1ccc(O)cc1)c1ccc(-c2nc3ccccc3[nH]2)cc1,25 µg/mL
3,CN(C)c1ccc(/C=N/NC(=O)c2ccc(-c3nc4ccccc4[nH]3)cc2)cc1,50 µg/mL

# System: Escherichia coli
# Assay: Antimicrobial activity against Escherichia coli 35218 by broth microdilution method
# Type: functional
# Settings: not given
# Summary of the method: as §2
row,Structure (SMILES),MIC
1,O=C(N/N=C/c1ccccc1)c1ccc(-c2nc3ccccc3[nH]2)cc1,25 µg/mL
2,O=C(N/N=C/c1ccc(O)cc1)c1ccc(-c2nc3ccccc3[nH]2)cc1,25 µg/mL
3,CN(C)c1ccc(/C=N/NC(=O)c2ccc(-c3nc4ccccc4[nH]3)cc2)cc1,25 µg/mL

# System: Enterococcus faecalis
# Assay: Antimicrobial activity against Enterococcus faecalis by broth microdilution method
# Type: functional
# Settings: not given
# Summary of the method: as §2
row,Structure (SMILES),MIC
1,O=C(N/N=C/c1ccccc1)c1ccc(-c2nc3ccccc3[nH]2)cc1,12.5 µg/mL
2,O=C(N/N=C/c1ccc(O)cc1)c1ccc(-c2nc3ccccc3[nH]2)cc1,25 µg/mL
3,CN(C)c1ccc(/C=N/NC(=O)c2ccc(-c3nc4ccccc4[nH]3)cc2)cc1,25 µg/mL
